# Screening results: PubChem, several laboratories
# Only some compounds are listed: those with a hit (about 4% of all), similar ones and a draw of the others.
# TAAR1 antagonist: human TAAR1 antagonism | Q96RJ0 | CHO RD-HGA16 TAAR1, Fluo-8 calcium fluorescence, antagonist | inhibition, % at 3 µM | actives 1.5% (n = 360,000);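 active means inhibition above a per-plate cutoff, the mean inhibition of test compounds on that plate plus 3 SD, cut at about 49% in these data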
# Target sequence (Q96RJ0 whole entry, looked up): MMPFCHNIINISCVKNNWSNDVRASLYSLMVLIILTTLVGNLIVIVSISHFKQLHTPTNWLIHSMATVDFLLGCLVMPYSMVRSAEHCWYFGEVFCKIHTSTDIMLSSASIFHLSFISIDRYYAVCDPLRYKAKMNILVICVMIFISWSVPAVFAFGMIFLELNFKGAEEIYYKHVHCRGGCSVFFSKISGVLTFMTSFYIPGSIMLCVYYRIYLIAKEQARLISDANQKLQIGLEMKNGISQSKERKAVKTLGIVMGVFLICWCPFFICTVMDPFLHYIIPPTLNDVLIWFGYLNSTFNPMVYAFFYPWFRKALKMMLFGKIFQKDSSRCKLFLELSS
#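 Material: RD-HGA16 CHO cells with stable hTAAR1 and Gα16; Dosing: single nominal final test compound concentration of 3 µM; Schedule: seeding 17-24 h prior, 75-min 37 °C, 30-min RT dye loading; Detection: kinetic Fluo-8 calcium fluorescence measurement; Measure: % inhibition from peak post-agonist over basal fluorescence ratio; Benchmarks: vehicle and agonist controls.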
# MPTP block: permeability transition pore inhibition. isolated mouse mitochondria, Ca2+ swelling absorbance, 30 min. actives 1.4% (n = 360,000). inhibition, % at 10 µM. AID 602449;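 active means inhibition of 50% or more, scaled per plate between neutral and stimulator controls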
# TAAR1 ag: human TAAR1 agonism. AID 624467. CHO RD-HGA16 TAAR1, Fluo-8 calcium fluorescence; vehicle wells 0%, saturating PEA agonist 100%. actives 0.99% (n = 360,000). activation, % at 3 µM. Q96RJ0;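 active means activation above the mean activation of all test compounds in the run plus 3 SD, cut at about 38% in these data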
#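 Assay system – CHO-derived RD-HGA16 cells with stable Gα16 and human TAAR1 · Compound dosing – one-point dosing at 3 µM (nominal) · Incubation – 17-24 h seeding, 75 min 37 °C dye, 30 min RT · Measured by – kinetic Fluo-8 calcium fluorescence · Control set – DMSO vehicle as 0%, PEA at EC100 as 100% · Repeats – single well for each compound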
# DAGLB inh: blocks human DAGLB lipase activity; HEK293T DAGLB membrane lysate, EnzChek fluorogenic substrate; actives 0.059% (n = 340,000); AID 504411; Q8NCG7; inhibition, % at 5.17 µM; in the data active means inhibition above about 34%
# GPR7 antag: human neuropeptides B/W receptor 1 antagonism; P48145; GPR7-expressing cells, fluorescence antagonist assay; inhibition, % at 4.4 µM; actives 1.1% (n = 290,000); AID 1861; in the data active means inhibition above about 16%, passing the limit was not always enough;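 further: cells stimulated with the agonist NPW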
# Target sequence (P48145 whole entry, looked up): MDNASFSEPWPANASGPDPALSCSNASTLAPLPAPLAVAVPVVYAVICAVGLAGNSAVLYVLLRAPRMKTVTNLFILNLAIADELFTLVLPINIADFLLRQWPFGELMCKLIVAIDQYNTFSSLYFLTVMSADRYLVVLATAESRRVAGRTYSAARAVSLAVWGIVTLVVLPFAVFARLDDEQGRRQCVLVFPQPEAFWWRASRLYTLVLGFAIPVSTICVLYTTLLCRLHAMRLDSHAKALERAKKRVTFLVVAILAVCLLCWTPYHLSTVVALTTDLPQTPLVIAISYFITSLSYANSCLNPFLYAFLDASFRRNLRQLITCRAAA
# Rh123 counter: mitochondrial membrane potential, counter-screen. inhibition, % at 10 µM. shares compounds with MPTP block. actives 78% (n = 5,000). isolated mitochondria, Rhodamine 123 fluorescence; in the data active means inhibition above about 22%
# MPTP swell DR: dose response confirmation of mitochondrial permeability transition pore inhibitors; IC50, µM; isolated mitochondria swelling, absorbance; actives 58% (n = 780); shares compounds with MPTP block; in the data active means IC50 below about 20 µM
# MPTP counter DR: MPTP inhibitor counter-screen activity, dose response | shares compounds with MPTP block | isolated mitochondria counterscreen, fluorescence read-out | IC50, µM | actives 49% (n = 780) | AID 651564; in the data active means IC50 below about 80 µM
# Hits are given with their value; – = inactive; · = not tested or not shown.
SMILES,TAAR1 antagonist,MPTP block,TAAR1 ag,DAGLB inh,GPR7 antag,Rh123 counter,others
CC1=NC(Nc2nc(C)c3ccccc3n2)=NC(C)(C)C1,–,50.5,–,–,–,45.0,
COC(=O)CSc1nc2ccc(C)cc2[nH]1,–,–,–,–,–,·,
CC(C)(C)CN1CCNC[C@H]1Cc1cccc2ccccc12,–,55.1,–,–,·,–,MPTP swell DR=7.13;MPTP counter DR=66.3
Cc1ccc(C)c(OCC(=O)Nc2nc3ccc([N+](=O)[O-])cc3s2)c1C,–,76,–,–,–,56,
CCCCOC(=O)c1[nH]c2c(c1C)C(=O)CC(c1cc(OC)c(OC)c(OC)c1)C2 (stereo unspecified),–,69.9,–,–,–,90.2,
COc1ccccc1CNc1nc(NCC2CC2)nc2ccsc12,–,80,–,·,·,92,
COc1cccc(C(C)(O)c2nc(-c3cc4ccccc4o3)cs2)c1 (stereo unspecified),–,88,–,·,·,96,
N#C/C(=C(/O)CCl)c1nc2c(s1)CCc1ccccc1-2,–,55,–,–,–,78,
Cc1ccc(CN2CCC(c3nc4ccc(Cl)cc4[nH]3)CC2)cc1,–,–,–,–,–,·,
CC(C)OC(=O)NCCOC(=O)Nc1cccc(Cl)c1,–,100,–,–,–,93,
Cc1cnc2ccc(F)cc2c1,–,–,–,·,·,·,
COC(=O)C1=C(C)N(C)C(=NCc2cc(OC)c(OC)c(OC)c2)NC1c1ccc(Cl)cc1 (stereo unspecified),–,·,–,·,·,·,
C=CC(C)(C)c1c2occc2c(O)c2ccc(=O)oc12,–,73.7,–,–,·,83.9,
CCC(C)(C)NC(=O)c1cc(C(=O)OC)cc([N+](=O)[O-])c1,–,–,–,–,–,·,
CN(C)CCCN1c2ccccc2CCc2ccc(Cl)cc21,–,80,–,–,–,–,
CCOC(=O)N1CCN(C(=O)C[C@H]2C[C@@]3(C(=O)OC)C(=C[C@H](C(C)(C)C)O[C@@H]3C)N(CCC3=CCCCC3)C2=O)CC1,–,·,–,·,·,·,
CC1(C(=O)Nc2cccc(NS(C)(=O)=O)c2)CCN1Cc1ccccc1OC(F)F (stereo unspecified),–,–,–,·,·,·,
COC(=O)[C@]12C[C@H](CC(=O)N3CCC(c4ccccc4)CC3)C(=O)N(Cc3ccccc3)C1=C[C@H](C(C)(C)C)O[C@@H]2C,–,·,–,·,·,·,
CC(=O)N(C)c1ccc(C=C2C=Cc3ccccc32)cc1,–,–,–,–,·,·,
CCC(=O)c1ccccc1OCCCN1CCC(Cc2ccccc2)CC1,–,69,–,–,–,60,
CC(C)CCn1nc(C(=O)Nc2nc3c(s2)CCCC3)c2ccccc2c1=O,–,–,–,–,–,·,
CN1/C(=C\C(=O)Nc2ccc(Cl)cc2)C(C)(C)c2ccccc21,–,79,–,–,–,70,
COc1ccc(C(=O)c2[nH]c(N)c(C(=O)NCCc3c[nH]c4ccccc34)c2-c2ccc(OC)c(OC)c2)cc1,–,–,–,·,·,·,
CC(C)Nc1ncnc2ccc(Br)cc12,–,59,–,–,–,38,
O=C(NCc1ccccc1)[C@H]1CCCN1C(=O)[C@H]1CCCN1C(=O)c1cccc(Cl)c1,–,·,–,·,·,·,
SMILES,TAAR1 antagonist,MPTP block,TAAR1 ag,DAGLB inh,GPR7 antag,Rh123 counter,others
Cc1cc(C)nc(SCC(=O)N/N=C\C(Br)=C\c2ccccc2)n1,–,71,–,–,–,66,
Cc1ccc(/C=C2\SC(=S)N(/N=C/c3cc([N+](=O)[O-])ccc3O)C2=O)o1,·,72,·,–,–,–,
O=C1NC(=S)S/C1=C\c1cccc([N+](=O)[O-])c1,–,82,–,–,·,95,
CNCCC1Sc2ccccc2Oc2ccccc21 (stereo unspecified),–,61,–,–,–,–,MPTP swell DR=10;MPTP counter DR=–
O=C(NCC1CC1)C1Cc2c(-c3ccc4c(c3)OCO4)ccnc2O1 (stereo unspecified),–,–,–,·,·,·,
COc1cc(/C=C2\SC(=Nc3ccccc3)N(Cc3ccco3)C2=O)ccc1OC(C)C(=O)O (stereo unspecified),–,–,–,–,–,·,
COc1cccc(CNC(=O)[C@H]2CCCN2C(=O)[C@H]2CCCN2C(=O)c2ccc(OC(F)(F)F)cc2)c1,–,·,–,·,·,·,
CCc1c(C)nc2ncnn2c1NCCc1ccc(OC)cc1,–,51.4,–,–,–,65.1,
CSc1ccc(S(=O)(=O)Nc2ccc3c4c(cccc24)CC3)cc1,–,61,–,–,–,73,
COC(=O)c1cc(OC)c(OC)cc1NC(=S)Nc1cccc(Cl)c1,–,91,–,–,–,110,
CCCCNC(=O)C[C@@H]1C[C@@]2(C(=O)OC)CC(C)(C)CC=C2N(Cc2ccc3c(c2)OCO3)C1=O,–,–,–,·,·,·,
Cc1cc(N2CCNC[C@H]2C)ccc1N1CCN(Cc2ccccc2)[C@@H](C)C1,–,·,–,·,·,·,
COc1ccc(NC(=O)c2ccc(NC(=O)CN3CCC(C(N)=O)CC3)cc2)cc1,–,–,–,–,·,·,
COc1ccccc1CNc1nc(NCc2ccccc2SC)c2sccc2n1,–,85,–,·,·,84,
COc1ccc(C(CNC(=O)CN(C)S(=O)(=O)c2ccc(C)cc2)N2CCCC2)cc1 (stereo unspecified),–,–,–,–,·,·,
COc1cccc(N(C(=O)c2snc(C(N)=O)c2N)C(C(=O)NCC2CCCO2)c2ccc(F)cc2)c1 (stereo unspecified),–,–,–,–,–,·,
COc1ccc(CC(N)c2csc(NC(=O)c3cccc(OC(F)(F)F)c3)n2)cc1 (stereo unspecified),–,–,–,·,·,·,
CCOC(=O)NC(=O)/C(C#N)=N\Nc1ccc(Cl)cc1,–,90,–,–,–,95,
CC(C)C[C@H]1CN([C@@H](Cc2ccccc2)CN2CCC[C@H]2CN2C(=O)C(=O)NC[C@@H]2Cc2ccccc2)C(=O)C(=O)N1CC1CCCCCC1,–,·,–,·,·,·,
Cc1nnsc1C(=O)NC1CCCc2c1cnn2-c1ccc(F)cc1F (stereo unspecified),–,–,–,–,–,·,
O=C(CSc1nnc(CNC(=O)c2cccs2)o1)c1ccc(Cl)cc1,–,77,–,–,–,30,
O=c1[nH]cc(S(=O)(=O)N2CCN(c3ccccc3F)CC2)c(=O)[nH]1,–,–,–,–,·,·,
CC(=O)Nc1cccc(-c2ccnc3c2CC(C)(C(=O)Nc2cccc(C(C)=O)c2)O3)c1 (stereo unspecified),–,–,–,·,·,·,
Cc1ccccc1OCCC(=O)Nc1ccc(F)c(Cl)c1,–,85,–,–,–,85,
